# From ChEMBL document CHEMBL1129643 (J Med Chem, 1996)
# Tests used:
# [1] = target: T1, Alpha-1A adrenergic receptor (Rattus norvegicus, UniProt P43140); experiment: Binding affinity to the alpha-1 adrenergic receptor using a radioligand [3H]prazosin binding assay in rat brain membranes; assay type: cell membranes
# T1 sequence (P43140 whole entry): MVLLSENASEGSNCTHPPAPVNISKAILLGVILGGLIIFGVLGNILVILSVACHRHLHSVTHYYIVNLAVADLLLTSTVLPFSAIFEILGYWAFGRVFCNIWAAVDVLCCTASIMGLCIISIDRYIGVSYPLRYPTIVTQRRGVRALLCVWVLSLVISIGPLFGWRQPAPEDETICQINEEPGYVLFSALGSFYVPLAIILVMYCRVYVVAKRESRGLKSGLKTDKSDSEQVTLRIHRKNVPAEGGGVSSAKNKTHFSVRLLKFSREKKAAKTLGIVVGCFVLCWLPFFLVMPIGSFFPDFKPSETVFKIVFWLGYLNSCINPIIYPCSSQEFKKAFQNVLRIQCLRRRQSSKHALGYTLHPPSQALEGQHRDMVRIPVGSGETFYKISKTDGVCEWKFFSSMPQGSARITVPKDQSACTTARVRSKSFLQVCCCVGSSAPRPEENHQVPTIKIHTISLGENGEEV
# [2] = target: 5-hydroxytryptamine receptor 2A (Rattus norvegicus, UniProt P14842); experiment: Binding affinity to serotonin 5-hydroxytryptamine 2A receptors using a radioligand [3H]ketanserin binding assay in rat cortical membranes; assay type: cell membranes
# Chain of 5-hydroxytryptamine receptor 2A (P14842 whole entry): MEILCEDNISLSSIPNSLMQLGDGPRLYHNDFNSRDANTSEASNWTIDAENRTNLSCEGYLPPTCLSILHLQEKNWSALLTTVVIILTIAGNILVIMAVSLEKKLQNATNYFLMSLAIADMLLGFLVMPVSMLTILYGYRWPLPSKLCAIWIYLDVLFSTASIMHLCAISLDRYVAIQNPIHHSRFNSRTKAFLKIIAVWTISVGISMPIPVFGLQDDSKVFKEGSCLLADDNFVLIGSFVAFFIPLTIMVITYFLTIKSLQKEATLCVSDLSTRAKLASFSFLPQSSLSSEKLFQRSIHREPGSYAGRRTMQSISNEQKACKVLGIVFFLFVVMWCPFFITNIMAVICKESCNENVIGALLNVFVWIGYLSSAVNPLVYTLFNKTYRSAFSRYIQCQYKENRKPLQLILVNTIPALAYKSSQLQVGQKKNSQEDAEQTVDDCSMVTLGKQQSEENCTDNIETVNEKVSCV
# D(2) dopamine receptor = D(2) dopamine receptor (Rattus norvegicus, UniProt P61169); experiment: Binding affinity to dopamine receptor D2 using a [3H]-spiperone binding assay in rat cortical membranes; assay type: cell membranes
# Chain of D(2) dopamine receptor (P61169 whole entry): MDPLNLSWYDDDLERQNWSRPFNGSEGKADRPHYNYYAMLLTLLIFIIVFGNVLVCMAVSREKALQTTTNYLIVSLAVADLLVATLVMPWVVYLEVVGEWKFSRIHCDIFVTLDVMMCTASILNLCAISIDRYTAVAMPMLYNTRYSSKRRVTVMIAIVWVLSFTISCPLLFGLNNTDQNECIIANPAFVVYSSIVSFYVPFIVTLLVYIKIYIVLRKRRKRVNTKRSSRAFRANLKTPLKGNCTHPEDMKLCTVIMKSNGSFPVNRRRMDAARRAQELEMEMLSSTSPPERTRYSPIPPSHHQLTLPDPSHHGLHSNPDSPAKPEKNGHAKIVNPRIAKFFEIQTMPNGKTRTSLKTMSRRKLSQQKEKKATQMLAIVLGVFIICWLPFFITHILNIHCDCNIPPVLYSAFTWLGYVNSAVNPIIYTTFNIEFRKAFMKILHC
# Rattus norvegicus [3] = experiment: Effective dose was measured to inhibit 50% of quipazine induced head twitches in rat after 24 hr r of peroral administration; assay type: functional; settings: po
# Procedure, shortened: (§1)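 Rats received test compound sc or po, 2 or 24 h before quipazine (15 µmol/kg, sc). Head twitches were counted 30–40 min after quipazine. Counts were expressed as percent of a quipazine-treated control group, with at least four animals per dose.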
# Rattus norvegicus [4] = experiment: Effective dose was measured to inhibit 50% of quipazine induced head twitches in rat after 2 hr of subcutaneous administration; assay type: functional; settings: sc; procedure, shortened: as §1
# Rattus norvegicus [5] = experiment: Effective dose was measured to inhibit 50% of quipazine induced head twitches in rat after 24 hr r of subcutaneous administration; assay type: functional; settings: sc; procedure, shortened: as §1
# Rattus norvegicus [6] = experiment: Antagonism of Pergolide-Induced Circling Behavior in rats with unilateral 6-OHDA Lesions after 2 hr of sc injection; assay type: functional
# Procedure, shortened: (§2)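 Rats with unilateral 6-OHDA lesions were given pergolide (0.050 µmol/kg, sc) to induce contralateral circling. Test compound was injected sc 2 h before pergolide. The effect of each dose was expressed as percent of the mean of control sessions held one week before and one week after the test session for each rat. At least four rats were used per dose.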
# Rattus norvegicus [7] = organism: Rattus norvegicus; experiment: Effective dose was measured as fifty percent inhibition of Pergolide induced rotations in rat; assay type: functional; procedure, shortened: as §2
# Rattus norvegicus [8] = experiment: Effective dose was measured to inhibit 50% of quipazine induced head twitches in rat after 24 hr of peroral administration; settings: po
Structure (SMILES),IC50 [1],IC50 [2],IC50 (D(2) dopamine receptor),other results
CN(CCc1cn(-c2ccc(F)cc2)c2cc(Cl)ccc12)CCN1CCNC1=O,14 nM,0.95 nM,590 nM,–
CN(CCCCN1CCNC1=O)Cc1cn(-c2ccc(F)cc2)c2ccc(Cl)cc12,> 100 nM,110 nM,20 nM,–
CN(C)CCc1cn(-c2ccc(F)cc2)c2ccc(Cl)cc12,40 nM,–,–,–
CN(CCOc1cn(-c2ccc(F)cc2)c2cc(Cl)ccc12)CCN1CCNC1=O,41 nM,–,–,ED50 (Rattus norvegicus [3]): 0.25 µmol/kg; ED50 (Rattus norvegicus [4]): 0.63 µmol/kg
CN(C)CCCOc1cn(-c2ccc(F)cc2)c2ccc(Cl)cc12,> 100 nM,27 nM,24 nM,–
O=C1NCCN1CCN1CCC(c2cn(-c3ccc(F)cc3)c3ccc(Cl)cc23)CC1 [SERTINDOLE],–,–,–,ED50 (Rattus norvegicus [3]): 0.039 µmol/kg; ED50 (Rattus norvegicus [4]): 0.035 µmol/kg; ED50 (Rattus norvegicus [5]): 0.03 µmol/kg; ED50 (Rattus norvegicus [6]): 3.7 µmol/kg
CN(CCCc1cn(-c2ccc(F)cc2)c2ccc(Cl)cc12)CCN1CCNC1=O,43 nM,–,–,–
Fc1ccc(-n2cc(OCCN3CCOCC3)c3cc(Cl)ccc32)cc1,110 nM,–,–,–
C#CCN(CCOc1cn(-c2ccc(F)cc2)c2ccc(Cl)cc12)CCN1CCNC1=O,88 nM,–,–,–
CN(CCOc1cn(-c2ccc(F)cc2)c2ccc(Cl)cc12)CCN1CCNC1=O,5.7 nM,–,–,ED50 (Rattus norvegicus [4]): 0.32 µmol/kg; ED50 (Rattus norvegicus [5]): > 9.1 µmol/kg; ED50 (Rattus norvegicus [6]): 3.6 µmol/kg
CN(CCCN1CCNC1=O)CCc1cn(-c2ccc(F)cc2)c2cc(Cl)ccc12,54 nM,1.9 nM,400 nM,ED50 (Rattus norvegicus [4]): 4.7 µmol/kg; ED50 (Rattus norvegicus [5]): 8.5 µmol/kg
CN(C)CCCc1cn(-c2ccc(F)cc2)c2ccc(Cl)cc12,73 nM,–,–,–
CN(CCN1CCNC1=O)Cc1cn(-c2ccc(F)cc2)c2ccc(Cl)cc12,23 nM,–,–,–
CN(C)CCCCc1cn(-c2ccc(F)cc2)c2ccc(Cl)cc12,310 nM,100 nM,4800 nM,–
CN(CCCN1CCNC1=O)CCc1cn(-c2ccc(F)cc2)c2ccc(Cl)cc12,14 nM,–,–,–
CNc1cc(OC)c(C(=O)N[C@H]2CCN(Cc3ccccc3)[C@H]2C)cc1Cl [NEMONAPRIDE],–,49 nM,–,ED50 (Rattus norvegicus [6]): 0.0057 µmol/kg
Cc1nc2sccn2c(=O)c1CCN1CCC(=C(c2ccc(F)cc2)c2ccc(F)cc2)CC1 [RITANSERIN],–,–,–,ED50 (Rattus norvegicus [4]): 0.1 µmol/kg; ED50 (Rattus norvegicus [7]): > 21 µmol/kg; ED50 (Rattus norvegicus [5]): 0.98 µmol/kg
CCN(CCOc1cn(-c2ccc(F)cc2)c2ccc(Cl)cc12)CCN1CCNC1=O,12 nM,–,–,–
CN(CCc1cn(-c2ccc(F)cc2)c2ccc(Cl)cc12)CCN1CCNC1=O,15 nM,–,–,–
CN(C)CCOc1cn(-c2ccc(F)cc2)c2cc(Cl)ccc12,170 nM,–,–,–
CC(C)N1CCN(CCN(C)CCc2cn(-c3ccc(F)cc3)c3cc(Cl)ccc23)C1=O,400 nM,5.8 nM,190 nM,–
CN(C)CCc1cn(-c2ccc(F)cc2)c2cc(Cl)ccc12,130 nM,5.5 nM,650 nM,–
CN(C)Cc1cn(-c2ccc(F)cc2)c2ccc(Cl)cc12,18 nM,–,–,–
CC(C)N1CCN(CCN(C)CCOc2cn(-c3ccc(F)cc3)c3cc(Cl)ccc23)C1=O,600 nM,–,–,–
CN1CCN(CCOc2cn(-c3ccc(F)cc3)c3ccc(Cl)cc23)CC1,150 nM,100 nM,2.4 nM,ED50 (Rattus norvegicus [6]): 0.048 µmol/kg
CN(C)CCOc1cn(-c2ccc(F)cc2)c2ccc(Cl)cc12,17 nM,–,–,–
CC(C)N1CCN(CCN2CCC(c3cn(-c4ccc(F)cc4)c4cc(Cl)ccc34)CC2)C1=O,–,–,–,ED50 (Rattus norvegicus [4]): 0.11 µmol/kg; ED50 (Rattus norvegicus [5]): 0.052 µmol/kg; ED50 (Rattus norvegicus [6]): > 17 µmol/kg; ED50 (Rattus norvegicus [8]): 0.055 µmol/kg
Fc1ccc(-n2cc(OCCN3CCCCC3)c3cc(Cl)ccc32)cc1,32 nM,–,–,–
CN(CCSc1cn(-c2ccc(F)cc2)c2ccc(Cl)cc12)CCN1CCNC1=O,650 nM,–,790 nM,–
CN(C)CCSc1cn(-c2ccc(F)cc2)c2ccc(Cl)cc12,820 nM,42 nM,–,–
